Test results reported in ChEMBL document CHEMBL1141640, “Cyclic guanidines as dual 5-HT5A/5-HT7 receptor ligands: optimising brain penetration” (Bioorg Med Chem Lett, 2008).

Experiments:
[1] = biological target: T1, 5-hydroxytryptamine receptor 5A (Homo sapiens, UniProt P47898); assay: Binding affinity to human 5HT5A receptor
[2] = Distribution coefficient, log D of the compound; assay type: physicochemical; conditions: octanol/water
How it was run: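 Lipophilicity reported as log D at pH 7.4 (log D7.4), measured alongside the guanidine pKa.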

[3] = Dissociation constant, pKa of the compound; assay type: physicochemical
[4] = biological target: 5-hydroxytryptamine receptor 7 (Homo sapiens, UniProt P34969); assay: Binding affinity to human 5HT7 receptor
[5] = biological target: 5-hydroxytryptamine receptor 5A (Rattus norvegicus, UniProt P35364); assay: Binding affinity to rat 5HT5A receptor
[6] = biological target: T2, 5-hydroxytryptamine receptor 1A (Homo sapiens, UniProt P08908); assay: Binding affinity to human 5HT1A receptor
T2 sequence (P08908 whole entry): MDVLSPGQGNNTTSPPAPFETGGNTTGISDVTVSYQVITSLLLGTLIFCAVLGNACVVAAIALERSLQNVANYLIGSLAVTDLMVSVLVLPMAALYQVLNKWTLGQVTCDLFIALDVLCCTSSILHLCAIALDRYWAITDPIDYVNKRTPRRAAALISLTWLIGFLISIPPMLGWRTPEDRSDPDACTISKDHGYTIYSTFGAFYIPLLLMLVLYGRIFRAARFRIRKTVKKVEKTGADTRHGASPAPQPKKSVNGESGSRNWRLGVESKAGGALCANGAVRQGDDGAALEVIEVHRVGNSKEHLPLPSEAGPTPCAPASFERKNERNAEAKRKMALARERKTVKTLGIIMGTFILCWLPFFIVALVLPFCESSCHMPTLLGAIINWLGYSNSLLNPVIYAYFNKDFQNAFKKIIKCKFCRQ

[7] = biological target: T3, 5-hydroxytryptamine receptor 1D (Homo sapiens, UniProt P28221); assay: Binding affinity to human 5HT1D receptor
[8] = biological target: 5-hydroxytryptamine receptor 2A (Homo sapiens, UniProt P28223); assay: Binding affinity to human 5HT2A receptor
[9] = biological target: T4, 5-hydroxytryptamine receptor 2C (Homo sapiens, UniProt P28335); assay: Binding affinity to human 5HT2C receptor
T4 sequence (P28335 whole entry): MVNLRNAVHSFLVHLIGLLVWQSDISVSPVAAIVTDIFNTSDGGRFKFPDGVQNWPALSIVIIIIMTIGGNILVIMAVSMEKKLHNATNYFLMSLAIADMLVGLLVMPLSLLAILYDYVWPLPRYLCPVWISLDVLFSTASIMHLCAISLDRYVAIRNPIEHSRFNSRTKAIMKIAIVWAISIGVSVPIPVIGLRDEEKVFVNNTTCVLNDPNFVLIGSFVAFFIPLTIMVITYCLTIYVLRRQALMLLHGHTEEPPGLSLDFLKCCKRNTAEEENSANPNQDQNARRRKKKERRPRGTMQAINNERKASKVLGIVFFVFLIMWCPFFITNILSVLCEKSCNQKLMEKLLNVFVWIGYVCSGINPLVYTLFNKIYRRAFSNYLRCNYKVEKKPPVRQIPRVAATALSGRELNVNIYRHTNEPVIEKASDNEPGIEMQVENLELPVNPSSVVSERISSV

[10] = biological target: T5, 5-hydroxytryptamine receptor 3A (Homo sapiens, UniProt P46098); assay: Binding affinity to human 5HT3 receptor
T5 sequence (P46098 whole entry): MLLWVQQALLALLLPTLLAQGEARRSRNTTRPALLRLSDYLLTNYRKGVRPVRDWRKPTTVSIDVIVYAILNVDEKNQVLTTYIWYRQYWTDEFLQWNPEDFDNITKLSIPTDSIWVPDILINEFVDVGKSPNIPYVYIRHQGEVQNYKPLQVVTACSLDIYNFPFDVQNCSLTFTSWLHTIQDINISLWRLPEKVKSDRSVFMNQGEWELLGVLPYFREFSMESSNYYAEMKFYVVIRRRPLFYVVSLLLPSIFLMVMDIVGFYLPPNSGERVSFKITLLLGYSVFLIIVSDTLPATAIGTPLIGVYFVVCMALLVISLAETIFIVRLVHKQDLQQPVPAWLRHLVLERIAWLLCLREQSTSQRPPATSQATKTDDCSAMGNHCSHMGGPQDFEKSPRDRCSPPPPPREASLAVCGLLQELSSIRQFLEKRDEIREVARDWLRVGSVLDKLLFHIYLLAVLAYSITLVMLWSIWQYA

[11] = biological target: 5-hydroxytryptamine receptor 6 (Homo sapiens, UniProt P50406); assay: Binding affinity to human 5HT6 receptor
[12] = biological target: T2, 5-hydroxytryptamine receptor 1A; assay: Binding affinity to 5HT1A receptor
[13] = Selectivity for human 5HT5A receptor over 5HT6 receptor
[14] = biological target: T3, 5-hydroxytryptamine receptor 1D; assay: Binding affinity to 5HT1D receptor
[15] = biological target: T4, 5-hydroxytryptamine receptor 2C; assay: Binding affinity to 5HT2C receptor
[16] = Selectivity for human 5HT5A receptor over 5HT3 receptor
[17] = Selectivity for human 5HT5A receptor over 5HT2A receptor
Histamine H1 receptor = Histamine H1 receptor (Homo sapiens, UniProt P35367); assay: Binding affinity to histamine H1 receptor
[18] = biological target: T1, 5-hydroxytryptamine receptor 5A; assay: Antagonist activity at human 5HT5A receptor by [35S]GTP-gamma-S binding assay; assay type: functional; conditions: read-out: pA2 (converted)
How it was run: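 Functional antagonism at human 5-HT5A receptor measured by [35S]GTPγS binding; potency reported as pA2.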

[19] = Clearance in mouse at 5 mg/kg, iv; assay type: ADME, organism-based; design: dose 5 mg/kg, route intravenous; conditions: in vivo
[20] = Volume of distribution at steady state in mouse at 5 mg/kg, iv; assay type: ADME, organism-based; design: dose 5 mg/kg, route intravenous; conditions: in vivo, read-out: Vdss
[21] = Half life in mouse at 5 mg/kg, iv; assay type: ADME, organism-based; design: dose 5 mg/kg, route intravenous; conditions: in vivo
[22] = Cmax in mouse at 10 mg/kg, po; assay type: ADME, organism-based; design: dose 10 mg/kg, route oral; conditions: in vivo
[23] = Tmax in mouse at 10 mg/kg, po; assay type: ADME, organism-based; design: dose 10 mg/kg, route oral; conditions: in vivo
[24] = Oral bioavailability in mouse at 10 mg/kg; assay type: ADME, organism-based; conditions: in vivo
Brain = assay: Drug level in mouse brain at 6.6 mg/kg, po; assay type: ADME, organism-based; design: dose 6.6 mg/kg, route oral; conditions: in vivo, read-out: Drug uptake
[25] = Cmax in mouse at 6.6 mg/kg, po; assay type: ADME, organism-based; design: dose 6.6 mg/kg, route oral; conditions: in vivo
[26] = Tmax in mouse at 6.6 mg/kg, po; assay type: ADME, organism-based; design: dose 6.6 mg/kg, route oral; conditions: in vivo
[27] = Oral bioavailability in mouse at 6.6 mg/kg; assay type: ADME, organism-based; conditions: in vivo
[28] = Ratio of drug level in brain to plasma in mouse at 6.6 mg/kg, po; assay type: ADME, organism-based; design: dose 6.6 mg/kg, route oral
How it was run: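 Mouse pharmacokinetic study with a single oral (po) dose of 6.6 mg/kg. Drug levels were measured in brain and in plasma, and the brain/plasma ratio was taken from these.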

T1 sequence (P47898 whole entry): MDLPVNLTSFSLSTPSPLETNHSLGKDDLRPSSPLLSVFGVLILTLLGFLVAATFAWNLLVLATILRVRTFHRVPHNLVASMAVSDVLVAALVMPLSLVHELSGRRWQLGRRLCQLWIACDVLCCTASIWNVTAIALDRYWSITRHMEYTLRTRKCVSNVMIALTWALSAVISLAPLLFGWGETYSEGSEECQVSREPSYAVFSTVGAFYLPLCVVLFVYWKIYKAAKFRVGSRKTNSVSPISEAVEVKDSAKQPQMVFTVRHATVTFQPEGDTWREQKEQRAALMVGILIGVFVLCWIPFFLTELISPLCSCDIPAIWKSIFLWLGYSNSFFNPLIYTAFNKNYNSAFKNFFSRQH
Chain of 5-hydroxytryptamine receptor 7 (P34969 whole entry): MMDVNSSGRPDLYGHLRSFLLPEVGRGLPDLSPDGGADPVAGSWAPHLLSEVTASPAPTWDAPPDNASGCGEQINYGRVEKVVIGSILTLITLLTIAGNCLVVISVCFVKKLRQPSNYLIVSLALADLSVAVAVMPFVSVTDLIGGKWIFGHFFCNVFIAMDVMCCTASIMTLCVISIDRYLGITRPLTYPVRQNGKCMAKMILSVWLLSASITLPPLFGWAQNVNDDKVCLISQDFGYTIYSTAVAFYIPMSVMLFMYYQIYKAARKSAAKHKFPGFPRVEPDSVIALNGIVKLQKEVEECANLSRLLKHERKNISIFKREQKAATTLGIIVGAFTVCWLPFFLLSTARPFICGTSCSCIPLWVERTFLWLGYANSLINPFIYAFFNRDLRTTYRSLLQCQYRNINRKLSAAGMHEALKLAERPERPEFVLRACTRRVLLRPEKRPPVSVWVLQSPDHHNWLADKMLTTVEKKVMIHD
T3 sequence (P28221 whole entry): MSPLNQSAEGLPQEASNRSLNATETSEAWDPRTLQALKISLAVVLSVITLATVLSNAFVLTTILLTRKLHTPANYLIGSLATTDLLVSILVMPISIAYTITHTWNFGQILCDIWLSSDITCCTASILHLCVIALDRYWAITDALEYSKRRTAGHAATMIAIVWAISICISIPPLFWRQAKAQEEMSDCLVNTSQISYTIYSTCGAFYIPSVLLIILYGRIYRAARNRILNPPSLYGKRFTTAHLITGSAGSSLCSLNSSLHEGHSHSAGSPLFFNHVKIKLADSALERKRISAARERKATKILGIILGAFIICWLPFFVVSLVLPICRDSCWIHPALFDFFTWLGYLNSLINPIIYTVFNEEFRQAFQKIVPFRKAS
Chain of Histamine H1 receptor (P35367 whole entry): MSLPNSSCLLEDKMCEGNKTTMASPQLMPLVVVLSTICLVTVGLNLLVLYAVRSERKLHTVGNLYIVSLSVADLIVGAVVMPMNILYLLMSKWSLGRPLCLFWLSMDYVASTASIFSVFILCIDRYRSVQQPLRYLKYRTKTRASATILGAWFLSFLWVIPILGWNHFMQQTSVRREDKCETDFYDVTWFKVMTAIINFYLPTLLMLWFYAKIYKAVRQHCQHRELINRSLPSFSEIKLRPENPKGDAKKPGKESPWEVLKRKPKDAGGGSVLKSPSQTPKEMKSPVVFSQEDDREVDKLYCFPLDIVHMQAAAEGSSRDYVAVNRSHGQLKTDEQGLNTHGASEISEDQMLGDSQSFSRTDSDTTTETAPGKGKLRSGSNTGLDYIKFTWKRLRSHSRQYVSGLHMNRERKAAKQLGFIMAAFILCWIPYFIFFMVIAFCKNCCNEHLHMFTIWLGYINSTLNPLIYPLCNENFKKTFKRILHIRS
Chain of 5-hydroxytryptamine receptor 6 (P50406 whole entry): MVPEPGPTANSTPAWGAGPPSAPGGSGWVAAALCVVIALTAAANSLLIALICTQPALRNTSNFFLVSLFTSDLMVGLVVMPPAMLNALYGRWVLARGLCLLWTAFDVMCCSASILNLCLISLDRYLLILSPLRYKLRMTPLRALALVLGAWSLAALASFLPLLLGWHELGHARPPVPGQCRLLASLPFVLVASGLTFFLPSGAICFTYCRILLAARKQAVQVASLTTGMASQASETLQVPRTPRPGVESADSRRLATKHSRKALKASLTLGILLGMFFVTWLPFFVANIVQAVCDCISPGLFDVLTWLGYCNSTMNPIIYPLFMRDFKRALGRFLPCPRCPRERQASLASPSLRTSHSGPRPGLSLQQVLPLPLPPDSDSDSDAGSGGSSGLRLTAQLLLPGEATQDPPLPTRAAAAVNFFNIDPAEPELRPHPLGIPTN
Chain of 5-hydroxytryptamine receptor 5A (Rattus norvegicus, UniProt P35364) (P35364 whole entry): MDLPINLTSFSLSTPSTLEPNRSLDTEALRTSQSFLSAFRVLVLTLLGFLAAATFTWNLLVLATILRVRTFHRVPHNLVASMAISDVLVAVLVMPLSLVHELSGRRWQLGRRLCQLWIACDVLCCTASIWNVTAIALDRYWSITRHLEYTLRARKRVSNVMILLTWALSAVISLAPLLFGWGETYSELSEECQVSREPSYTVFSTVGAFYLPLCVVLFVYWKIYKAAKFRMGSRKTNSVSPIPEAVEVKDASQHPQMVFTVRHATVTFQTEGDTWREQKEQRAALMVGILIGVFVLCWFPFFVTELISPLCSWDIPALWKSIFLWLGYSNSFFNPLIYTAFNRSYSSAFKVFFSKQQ
Chain of 5-hydroxytryptamine receptor 2A (P28223 whole entry): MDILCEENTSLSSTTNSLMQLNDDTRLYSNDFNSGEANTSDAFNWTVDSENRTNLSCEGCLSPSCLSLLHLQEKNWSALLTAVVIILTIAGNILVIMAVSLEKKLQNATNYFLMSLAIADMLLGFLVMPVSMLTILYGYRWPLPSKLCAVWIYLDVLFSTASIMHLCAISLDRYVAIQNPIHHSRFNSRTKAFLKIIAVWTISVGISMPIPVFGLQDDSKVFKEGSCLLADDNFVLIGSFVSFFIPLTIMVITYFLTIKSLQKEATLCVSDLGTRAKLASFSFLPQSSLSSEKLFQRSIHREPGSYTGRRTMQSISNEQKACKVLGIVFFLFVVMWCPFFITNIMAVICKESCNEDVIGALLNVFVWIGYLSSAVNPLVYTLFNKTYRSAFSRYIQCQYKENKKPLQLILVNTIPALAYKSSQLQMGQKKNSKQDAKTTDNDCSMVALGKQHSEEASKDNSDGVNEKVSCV

CNC1=Nc2ccccc2C(C)N1 (stereo unspecified)
Ki ([1]; read-out: Ki): 103 nM
logD [2]: -0.6
pKa [3]: 10.6

C[C@@H]1NC(N)=Nc2cccc(Cl)c21
Ki ([1]; read-out: Ki): 1.6 nM
Ki [4]: 6 nM
Ki [5]: 1.3 nM
Ki [6]: 95.2 nM
Ki [7]: 1100 nM
Ki [8]: 257 nM
Ki [9]: 55 nM
Ki [10]: 1060 nM
Ki [11]: 1030 nM

CC1NC(NC[C@H]2CCCO2)=Nc2ccccc21 (stereo partly specified)
Ki ([1]; read-out: Ki): 163 nM
logD [2]: -0.6

CC1NC(N)=Nc2ccccc21 (stereo unspecified)
logD [2]: -1.4
pKa [3]: 10.5

CCCOCCNC1=Nc2ccccc2C(C)N1 (stereo unspecified)
Ki ([1]; read-out: Ki): 241 nM
logD [2]: 0.1

CC1NC(NCC(F)F)=Nc2ccccc21 (stereo unspecified)
Ki ([1]; read-out: Ki): 87 nM
logD [2]: -0.2
pKa [3]: 9.7

CC1NC(NCCC2CCCCC2)=Nc2ccccc21 (stereo unspecified)
Ki ([1]; read-out: Ki): 124 nM
logD [2]: 1.3

CCNC1=Nc2ccccc2C(C)N1 (stereo unspecified)
Ki ([1]; read-out: Ki): 196 nM
logD [2]: -0.9
pKa [3]: 10.8

COc1c(Cl)ccc2c1C(C)NC(NCC(F)F)=N2 (stereo unspecified)
Ki [12]: 348 nM
Ki ([1]; read-out: Ki): 22.2 nM
Ki [4]: 17.6 nM
logD [2]: 1.5
Selectivity ratio [13]: > 30
pKa [3]: 8.9
Ki [14]: 1810 nM
Ki [15]: 233 nM
Selectivity ratio [16]: > 30
Selectivity ratio [17]: > 30

CC1NC(NCCF)=Nc2ccccc21 (stereo unspecified)
Ki ([1]; read-out: Ki): 397 nM

C[C@H]1NC(NCC(F)F)=Nc2cccc(Cl)c21
Ki ([1]; read-out: Ki): 1470 nM

CC1NC(NCC(F)(F)F)=Nc2ccccc21 (stereo unspecified)
Ki ([1]; read-out: Ki): 488 nM
logD [2]: 0.5
pKa [3]: 9.2

CC1NC(NCC2COCCO2)=Nc2ccccc21 (stereo unspecified)
Ki ([1]; read-out: Ki): 96 nM
logD [2]: -0.8

C[C@H]1NC(N)=Nc2cccc(Cl)c21
Ki ([1]; read-out: Ki): 415 nM

CC1NC(NCC(F)F)=Nc2ccc(Cl)c(Cl)c21 (stereo unspecified)
Ki [12]: 124 nM
Ki [4]: 23.3 nM
logD [2]: 2.7
Selectivity ratio [13]: > 30
pKa [3]: 8.5
Ki [14]: 630 nM
Ki [15]: 162 nM
Selectivity ratio [16]: > 30
Selectivity ratio [17]: > 30
Ki (Histamine H1 receptor): 18.3 nM

CC1NC(N)=Nc2cccc(Cl)c21 (stereo unspecified)
Ki ([1]; read-out: Log Ki (converted)): 5.01 nM
Kb [18]: 3.16 nM
logD [2]: 0
pKa [3]: 9.9
clearance [19]: 30 mL/min/kg
Vd [20]: 9 L/kg
half-life [21]: 4 h
Cmax [22]: 660 ng/mL
Tmax [23]: 0.75 h
bioavailability [24]: 59%

CC1NC(NCC(F)F)=Nc2cccc(Cl)c21 (stereo unspecified)
Ki [12]: 85 nM
Kb [18]: 38.9 nM
Ki [4]: 33.3 nM
logD [2]: 1.5
Selectivity ratio [13]: > 30
concentration (Brain): > 1000 nM
pKa [3]: 8.9
Ki [14]: 1370 nM
Ki [15]: 401 nM
Selectivity ratio [16]: > 30
Selectivity ratio [17]: > 30
clearance [19]: 31 mL/min/kg
Vd [20]: 3.6 L/kg
half-life [21]: 1.4 h
Cmax [25]: 740 ng/mL
Tmax [26]: 0.25 h
bioavailability [27]: 36%
Kp [28]: 4

CC1NC(NCC(F)F)=Nc2c(Cl)ccc(Cl)c21 (stereo unspecified)
Ki [12]: 87 nM
Ki ([1]; read-out: Ki): 33.4 nM
Ki [4]: 366 nM
logD [2]: 3
Selectivity ratio [13]: > 30
pKa [3]: 7.8
Ki [14]: > 10000 nM
Ki [15]: 675 nM
Selectivity ratio [16]: > 30
Selectivity ratio [17]: > 30

CCCNC1=Nc2ccccc2C(C)N1 (stereo unspecified)
Ki ([1]; read-out: Ki): 153 nM
logD [2]: -0.8
pKa [3]: 10.7

CC(C)Oc1cccc2c1N=C(NCC(F)F)NC2C (stereo unspecified)
Ki [12]: 240 nM
Ki ([1]; read-out: Ki): 22.2 nM
Ki [4]: 4.2 nM
logD [2]: 0.1
Selectivity ratio [13]: > 30
pKa [3]: 10.2
Ki [14]: 82 nM
Ki [15]: 2150 nM
Selectivity ratio [16]: > 30
Selectivity ratio [17]: > 30

COc1cccc2c1N=C(NCC(F)F)NC2C (stereo unspecified)
Ki [12]: 53 nM
Ki [4]: 38.9 nM
logD [2]: -0.5
Selectivity ratio [13]: > 30
pKa [3]: 10.2
Ki [14]: 747 nM
Ki [15]: 1660 nM
Selectivity ratio [16]: > 30
Selectivity ratio [17]: > 30

CC1NC(NC2CCC2)=Nc2ccccc21 (stereo unspecified)
Ki ([1]; read-out: Ki): 122 nM
logD [2]: -0.6

C[C@H]1NC(NCC(F)F)=Nc2ccc(Cl)c(Cl)c21
Ki [12]: 612 nM
Ki ([1]; read-out: Ki): 504 nM
Ki [4]: 1700 nM
logD [2]: 2.7
pKa [3]: 8.5
Ki [14]: > 10000 nM
Ki [15]: 238 nM

C[C@@H]1NC(NCC(F)F)=Nc2cccc(Cl)c21
Ki ([1]; read-out: Ki): 6.8 nM
Ki [4]: 24.8 nM
Ki [5]: 2.9 nM
Ki [6]: 56 nM
Ki [7]: 1440 nM
Ki [8]: 491 nM
Ki [9]: 352 nM
Ki [11]: 4480 nM

CC1NC(NC2CCCCN(C)C2=O)=Nc2ccccc21 (stereo unspecified)
Ki ([1]; read-out: Ki): 279 nM
logD [2]: -0.1

CCCCNC1=Nc2ccccc2C(C)N1 (stereo unspecified)
Ki ([1]; read-out: Ki): 189 nM
logD [2]: -0.3
pKa [3]: 10.7

CC1NC(NCC2COc3ccccc3O2)=Nc2ccccc21 (stereo unspecified)
Ki ([1]; read-out: Ki): 37 nM
logD [2]: 1

CCOCCCNC1=Nc2ccccc2C(C)N1 (stereo unspecified)
Ki ([1]; read-out: Ki): 176 nM
logD [2]: -0.3

C[C@@H]1NC(NCC(F)F)=Nc2ccc(Cl)c(Cl)c21
Ki [12]: 75 nM
Ki ([1]; read-out: Ki): 1.8 nM
Ki [4]: 7.7 nM
logD [2]: 2.7
Selectivity ratio [13]: > 30
pKa [3]: 8.5
Ki [14]: 233 nM
Ki [15]: 121 nM
Selectivity ratio [16]: > 30
Selectivity ratio [17]: > 30
Ki (Histamine H1 receptor): 2.6 nM
